Results: ChEMBL document CHEMBL3046951, “Volatile constituents from the leaves of Callicarpa japonica Thunb. and their antibacterial activities” (2004)

Columns and labels:
Type in all cases: functional
[1] = tested on: Salmonella typhimurium; test: Antimicrobial activity against Salmonella enterica subsp. enterica serovar Typhimurium ATCC 14028 assessed as growth inhibition rate at 9.84 mg/l after 72 hr by spectrophotometry; settings: ATCC 14028, 72 h, read-out: GI
[2] = tested on: Bacillus cereus; test: Antimicrobial activity against Bacillus cereus ATCC 11778 assessed as growth inhibition rate at 9.84 mg/l after 72 hr by spectrophotometry; settings: ATCC 11778, 72 h, read-out: GI
Method in brief: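 Pure volatile compounds (>95% purity) from the leaf extract were tested against B. cereus grown at 30 °C in nutrient broth from an 18 h subculture. Optical density was read in a Bioscreen C every 24 h over 72 h, and activity was compared with a 10% Tween 80 control.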

[3] = tested on: Vibrio parahaemolyticus; test: Antimicrobial activity against Vibrio parahaemolyticus ATCC 33844 assessed as growth inhibition rate at 9.84 mg/l after 72 hr by spectrophotometry; settings: ATCC 33844, 72 h, read-out: GI
[4] = tested on: Listeria monocytogenes; test: Antimicrobial activity against Listeria monocytogenes ATCC 19111 assessed as growth inhibition rate at 9.84 mg/l after 72 hr by spectrophotometry; settings: ATCC 19111, 72 h, read-out: GI
Method in brief: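 Pure volatile compounds (>95% purity) tested on Listeria monocytogenes ATCC 19111 in tryptic soy broth at 30 °C. Inoculum: 24 h culture subcultured (0.1 mL into 9.9 mL broth) and grown 18 h. Growth followed by Bioscreen C optical density every 24 h for 72 h against a 10% Tween 80 control.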

[5] = tested on: Escherichia coli; test: Antimicrobial activity against Escherichia coli O157:H7 ATCC 43894 assessed as growth inhibition rate at 9.84 mg/l after 72 hr by spectrophotometry; settings: O157:H7 ATCC 43894, 72 h, read-out: GI
Method in brief: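 Authentic volatiles (>95% purity; 2,4-heptadienal 90%) tested against 18 h subcultures. Growth media: E. coli O157:H7 and S. aureus in tryptic soy broth at 37 °C; L. monocytogenes in tryptic soy broth at 30 °C; V. parahaemolyticus in tryptic soy broth + 3% NaCl at 37 °C; S. typhimurium in nutrient broth at 30 °C. Bioscreen C OD every 24 h for 72 h versus 10% Tween 80 control.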

[6] = tested on: Staphylococcus aureus; test: Antimicrobial activity against Staphylococcus aureus ATCC 25923 assessed as growth inhibition rate at 9.84 mg/l after 72 hr by spectrophotometry; settings: ATCC 25923, 72 h, read-out: GI

`CCCCCCO` [1-HEXANOL] was tested, and the inhibition of growth at 9.84 µg/mL [1] was 23.3%, the inhibition of growth at 9.84 µg/mL [2] was 3.6% and the inhibition of growth at 9.84 µg/mL [3] was 27.1%. The inhibition of growth at 9.84 µg/mL [4] was 4.2%, the inhibition of growth at 9.84 µg/mL [5] was 16.9% and the inhibition of growth at 9.84 µg/mL [6] was 6.9%.
